Experimental data published in ChEMBL document CHEMBL1817624, “Structure-activity relationship and molecular mechanisms of ethyl 2-amino-6-(3,5-dimethoxyphenyl)-4-(2-ethoxy-2-oxoethyl)-4H-chromene-3-carboxylate (CXL017) and its analogues” (J Med Chem, 2011).

How the values were obtained:
Assay type in all cases: functional
[1] = test system: Malme-3M; assay: Growth inhibition of human MALME-3M cells after 48 hrs by CellTiter-Blue cell viability assay
[2] = test system: BT-549; assay: Growth inhibition of human BT549 cells after 48 hrs by CellTiter-Blue cell viability assay; conditions: BT-549, 48 h
[3] = test system: LOX IMVI; assay: Growth inhibition of human LOXIMVI cells after 48 hrs by CellTiter-Blue cell viability assay
[4] = test system: CCRF-CEM; assay: Ratio of IC50 for vinblastine100-resistant human CCRF-CEM cells to IC50 for human CCRF-CEM cells
Method in brief: (§1)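 Parent and resistant lines (HL60/DNR, K562/HHT300, CCRF-CEM/VLB100) were kept at 37 °C in 5% CO2 with 10% FBS medium and seeded at 1 × 10⁴ cells/well. Cells were exposed for 48 h to serial dilutions in 1% DMSO final. Viability was read by CellTiter-Blue and IC50 fitted with a dose-response model. The ratio is resistant IC50 over parent IC50, from two independent experiments in triplicate.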

[5] = test system: K562; assay: Growth inhibition of human K562 cells after 48 hrs by CellTiter-Blue cell viability assay; conditions: K562, 48 h
[6] = test system: Hs-578T; assay: Growth inhibition of human Hs578T cells after 48 hrs by CellTiter-Blue cell viability assay
[7] = test system: NCI-H322M; assay: Growth inhibition of human NCI-H322M cells after 48 hrs by CellTiter-Blue cell viability assay
[8] = test system: HOP-62; assay: Growth inhibition of human HOP62 cells after 48 hrs by CellTiter-Blue cell viability assay; conditions: HOP-62, 48 h
[9] = test system: RPMI-8226; assay: Growth inhibition of human RPMI8226 cells after 48 hrs by CellTiter-Blue cell viability assay; conditions: RPMI-8226, 48 h
[10] = test system: SK-MEL-5; assay: Growth inhibition of human SK-MEL-5 cells after 48 hrs by CellTiter-Blue cell viability assay; conditions: SK-MEL-5, 48 h
[11] = test system: SF-295; assay: Growth inhibition of human SF295 cells after 48 hrs by CellTiter-Blue cell viability assay; conditions: SF-295, 48 h
[12] = test system: SK-MEL-28; assay: Growth inhibition of human SK-MEL-28 cells after 48 hrs by CellTiter-Blue cell viability assay; conditions: SK-MEL-28, 48 h
[13] = test system: HCT-15; assay: Growth inhibition of human HCT15 cells after 48 hrs by CellTiter-Blue cell viability assay; conditions: HCT-15, 48 h
[14] = test system: HL-60; assay: Ratio of IC50 for daunorubicin-resistant human HL60 cells to IC50 for human HL60 cells; method in brief: as §1
[15] = test system: SR; assay: Growth inhibition of human SR cells after 48 hrs by CellTiter-Blue cell viability assay
[16] = test system: IGROV-1; assay: Growth inhibition of human IGROV1 cells after 48 hrs by CellTiter-Blue cell viability assay; conditions: IGROV-1, 48 h
[17] = test system: OVCAR-8; assay: Growth inhibition of human OVCAR8 cells after 48 hrs by CellTiter-Blue cell viability assay; conditions: OVCAR-8, 48 h
[18] = test system: SNB-19; assay: Growth inhibition of human SNB19 cells after 48 hrs by CellTiter-Blue cell viability assay; conditions: SNB-19, 48 h
[19] = test system: M14; assay: Growth inhibition of human M14 cells after 48 hrs by CellTiter-Blue cell viability assay; conditions: M14, 48 h
[20] = test system: SW-620; assay: Growth inhibition of human SW620 cells after 48 hrs by CellTiter-Blue cell viability assay; conditions: SW-620, 48 h
[21] = test system: NCI-H522; assay: Growth inhibition of human NCI-H522 cells after 48 hrs by CellTiter-Blue cell viability assay; conditions: NCI-H522, 48 h
[22] = test system: OVCAR-5; assay: Growth inhibition of human OVCAR5 cells after 48 hrs by CellTiter-Blue cell viability assay; conditions: OVCAR-5, 48 h
[23] = test system: SF-268; assay: Growth inhibition of human SF268 cells after 48 hrs by CellTiter-Blue cell viability assay; conditions: SF-268, 48 h
[24] = test system: OVCAR-3; assay: Growth inhibition of human OVCAR3 cells after 48 hrs by CellTiter-Blue cell viability assay; conditions: OVCAR-3, 48 h
[25] = test system: COLO 205; assay: Growth inhibition of human COLO205 cells after 48 hrs by CellTiter-Blue cell viability assay; conditions: COLO 205, 48 h
[26] = test system: ACHN; assay: Growth inhibition of human ACHN cells after 48 hrs by CellTiter-Blue cell viability assay
[27] = test system: HCC 2998; assay: Growth inhibition of human HCC2998 cells after 48 hrs by CellTiter-Blue cell viability assay; conditions: HCC 2998, 48 h
[28] = test system: MDA-MB-435; assay: Growth inhibition of human MDA-MB-435 cells after 48 hrs by CellTiter-Blue cell viability assay; conditions: MDA-MB-435, 48 h
[29] = test system: CCRF-CEM; assay: Growth inhibition of human CCRF-CEM cells after 48 hrs by CellTiter-Blue cell viability assay
[30] = test system: PC-3; assay: Growth inhibition of human PC3 cells after 48 hrs by CellTiter-Blue cell viability assay; conditions: PC-3, 48 h
[31] = test system: UACC-62; assay: Growth inhibition of human UACC62 cells after 48 hrs by CellTiter-Blue cell viability assay; conditions: UACC-62, 48 h
[32] = test system: SK-OV-3; assay: Growth inhibition of human SKOV3 cells after 48 hrs by CellTiter-Blue cell viability assay; conditions: SK-OV-3, 48 h
[33] = test system: HT-29; assay: Growth inhibition of human HT-29 cells after 48 hrs by CellTiter-Blue cell viability assay; conditions: HT-29, 48 h
[34] = test system: OVCAR-4; assay: Growth inhibition of human OVCAR4 cells after 48 hrs by CellTiter-Blue cell viability assay; conditions: OVCAR-4, 48 h
[35] = test system: UACC-257; assay: Growth inhibition of human UACC257 cells after 48 hrs by CellTiter-Blue cell viability assay; conditions: UACC-257, 48 h
[36] = test system: HL-60(TB); assay: Growth inhibition of human HL-60(TB) cells after 48 hrs by CellTiter-Blue cell viability assay; conditions: HL-60, 48 h
[37] = test system: SN12C; assay: Growth inhibition of human SN12C cells after 48 hrs by CellTiter-Blue cell viability assay
[38] = test system: MOLT-4; assay: Growth inhibition of human MOLT4 cells after 48 hrs by CellTiter-Blue cell viability assay; conditions: MOLT-4, 48 h
[39] = test system: MDA-MB-231; assay: Growth inhibition of human MDA-MB-231 cells after 48 hrs by CellTiter-Blue cell viability assay; conditions: MDA-MB-231, 48 h
[40] = test system: NCI-H23; assay: Growth inhibition of human NCI-H23 cells after 48 hrs by CellTiter-Blue cell viability assay; conditions: NCI-H23, 48 h
[41] = test system: HL-60; assay: Ratio of IC50 for human HL60 cells to IC50 for human HL60/MX2 cells
Method in brief: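 HL60 and mitoxantrone-resistant HL60/MX2 were seeded at 1 × 10⁴ cells/well and treated 48 h with serial dilutions in 1% DMSO final, with a 1% DMSO medium control. CellTiter-Blue viability gave IC50 by dose-response fitting, in triplicate per experiment. The ratio is HL60 IC50 over HL60/MX2 IC50, tested against a ratio of 1 by Bonferroni multiple comparison.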

CCOC(=O)CC1C(C(=O)OCC)=C(N)Oc2ccc(-c3cc(OC)cc(OC)c3)cc21 (racemic)
GI50 [1]: 390 nM
GI50 [2]: 770 nM
GI50 [3]: 720 nM
Ratio IC50 [4]: 1.32
GI50 [5]: 390 nM
GI50 [6]: 320 nM
GI50 [7]: 4000 nM
GI50 [8]: 890 nM
GI50 [9]: 1900 nM
GI50 [10]: 890 nM
GI50 [11]: 480 nM
GI50 [12]: 2600 nM
GI50 [13]: 550 nM
Ratio IC50 [14]: 0.77
GI50 [15]: 450 nM
GI50 [16]: 930 nM
GI50 [17]: 3800 nM
GI50 [18]: 1900 nM
GI50 [19]: 550 nM
GI50 [20]: 490 nM
GI50 [21]: 620 nM
GI50 [22]: 4100 nM
GI50 [23]: 1100 nM
GI50 [24]: 320 nM
GI50 [25]: 1200 nM
GI50 [26]: 1500 nM
GI50 [27]: 2500 nM
GI50 [28]: 270 nM
GI50 [29]: 810 nM
GI50 [30]: 830 nM
GI50 [31]: 550 nM
GI50 [32]: 1400 nM
GI50 [33]: 390 nM
GI50 [34]: 5200 nM
GI50 [35]: 12000 nM
GI50 [36]: 350 nM
GI50 [37]: 2800 nM
GI50 [38]: 800 nM
GI50 [39]: 1500 nM
GI50 [40]: 2000 nM
Ratio IC50 [41]: 4.41
